Calls of active or inactive are those of the source. The calls are words filed in the database; no cut-off is given here.
Columns and labels:
SN56 = test: Suppression of staurosporine-initiated apoptosis in mouse SN56 cells at 0.5 uM; format: functional, cell-based
Method in brief: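 Murine SN56 basal forebrain cells and their rat-TrkA stably transfected line T17 (DMEM, 1 mM pyruvate, 10% FBS; T17 with 300 μg/ml G418). Cells were preincubated with 0.5 μM compound, then given 1 μM staurosporine for 9 h. Apoptosis was read with the caspase-3-activated dye MR(DEVD)2 (10 μM, last hour) plus Hoechst counterstain after fixation. Three independent experiments, mean ± SD.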

PC-12 [1] = test: Induction of neurite outgrowth in rat PC12 cells at 0.5 uM after 5 days; format: functional, cell-based
Method in brief: (§1)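 PC12 cells were seeded at 1 × 10^4 per well on poly-L-lysine and grown 24 h, then treated with compounds (0.5 μM, or 10–50 nM in dose series) or NGF for 5 days, with medium replenished every other day. Neurites were counted as processes longer than two cell bodies. Three independent experiments.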

[2] = Suppression of staurosporine-initiated apoptosis in mouse T17 cells at 0.5 uM
TrkB-stable [3] = test: Induction of MAPK signaling activation in TrkB-stable cells; format: cell-based
TrkB-stable [4] = test: Induction of PI3K signaling activation in TrkB-stable cells; format: cell-based
[5] = biological target: High affinity nerve growth factor receptor (Rattus norvegicus) (UniProt P35739); test: Induction of TrkA phosphorylation in rat hippocampal neurons at 0.5 uM after 30 mins; format: tissue-based; conditions: Hippocampus
Sequence of High affinity nerve growth factor receptor (Rattus norvegicus) (P35739 whole entry): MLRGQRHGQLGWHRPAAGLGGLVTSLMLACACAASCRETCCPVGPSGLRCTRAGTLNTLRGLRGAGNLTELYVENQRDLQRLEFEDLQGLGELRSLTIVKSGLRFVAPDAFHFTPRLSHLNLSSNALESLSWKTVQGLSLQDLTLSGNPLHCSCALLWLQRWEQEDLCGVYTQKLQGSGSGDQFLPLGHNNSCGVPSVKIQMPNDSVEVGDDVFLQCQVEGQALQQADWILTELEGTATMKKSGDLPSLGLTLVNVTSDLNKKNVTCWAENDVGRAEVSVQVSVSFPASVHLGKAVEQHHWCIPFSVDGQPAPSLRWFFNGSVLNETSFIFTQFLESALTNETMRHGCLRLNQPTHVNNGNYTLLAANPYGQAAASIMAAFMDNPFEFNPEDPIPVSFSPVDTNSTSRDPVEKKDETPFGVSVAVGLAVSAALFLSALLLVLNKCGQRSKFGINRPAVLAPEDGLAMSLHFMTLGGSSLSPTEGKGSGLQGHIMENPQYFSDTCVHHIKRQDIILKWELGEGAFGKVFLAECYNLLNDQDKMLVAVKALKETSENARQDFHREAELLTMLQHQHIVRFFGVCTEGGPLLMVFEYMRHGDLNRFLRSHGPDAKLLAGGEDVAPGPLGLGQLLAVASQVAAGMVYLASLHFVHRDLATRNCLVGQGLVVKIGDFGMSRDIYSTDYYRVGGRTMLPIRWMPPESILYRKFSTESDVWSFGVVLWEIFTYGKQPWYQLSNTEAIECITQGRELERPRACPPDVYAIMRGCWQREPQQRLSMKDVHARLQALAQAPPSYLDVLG
Method in brief: (§2)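 Primary hippocampal neurons were treated with 0.5 μM compounds for 30 min; lysates were immunoblotted with anti-phospho-Trk Y490 antibody. Repeated more than three times.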

[6] = biological target: High affinity nerve growth factor receptor (Rattus norvegicus) (UniProt P35739); test: Reversal of TrkA phosphorylation in rat hippocampal neurons at 0.5 uM after 30 mins in presence of K252a; format: tissue-based; conditions: Hippocampus
HEK293 = test: Stimulation of TrkA and TrkB dimerization co-transfected in HEK293 cells at 0.5 uM after 30 mins by immunoblotting analysis; format: cell-based
Method in brief: (§3)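 HEK293 cells were cotransfected with GFP-TrkA plus HA-TrkA or HA-TrkB, then treated with 0.5 μM compound for 30 min. GFP-TrkA was immunoprecipitated with anti-GFP and coprecipitated receptor detected by anti-HA immunoblot.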

PC-12 [7] = test: Blockade of induction of neurite outgrowth in rat PC12 cells in presence of K252a; format: functional, cell-based
[8] = biological target: Epidermal growth factor receptor (Homo sapiens) (UniProt P00533); test: Binding affinity to EGFR
Hippocampal neurone [9] = test: Neuroprotective effect in glutamate-induced cell death in rat hippocampal neurons after 30 mins; format: functional, tissue-based; conditions: Hippocampus
Method in brief: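 Primary hippocampal neurons were pretreated with compounds for 30 min, then exposed to 50 μM glutamate for 16 h. Apoptosis was quantified with the MR(DEVD)2 caspase-3 dye; NGF served as positive control. Three independent experiments, mean ± SD.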

[10] = biological target: High affinity nerve growth factor receptor (Homo sapiens) (UniProt P04629); test: Stimulation of TrkA dimerization co-transfected in HEK293 cells at 0.5 uM after 30 mins by immunoblotting analysis in presence of green fluorescent protein; format: cell-based; method in brief: as §3
Sequence of High affinity nerve growth factor receptor (Homo sapiens) (P04629 33-796 limits assumed): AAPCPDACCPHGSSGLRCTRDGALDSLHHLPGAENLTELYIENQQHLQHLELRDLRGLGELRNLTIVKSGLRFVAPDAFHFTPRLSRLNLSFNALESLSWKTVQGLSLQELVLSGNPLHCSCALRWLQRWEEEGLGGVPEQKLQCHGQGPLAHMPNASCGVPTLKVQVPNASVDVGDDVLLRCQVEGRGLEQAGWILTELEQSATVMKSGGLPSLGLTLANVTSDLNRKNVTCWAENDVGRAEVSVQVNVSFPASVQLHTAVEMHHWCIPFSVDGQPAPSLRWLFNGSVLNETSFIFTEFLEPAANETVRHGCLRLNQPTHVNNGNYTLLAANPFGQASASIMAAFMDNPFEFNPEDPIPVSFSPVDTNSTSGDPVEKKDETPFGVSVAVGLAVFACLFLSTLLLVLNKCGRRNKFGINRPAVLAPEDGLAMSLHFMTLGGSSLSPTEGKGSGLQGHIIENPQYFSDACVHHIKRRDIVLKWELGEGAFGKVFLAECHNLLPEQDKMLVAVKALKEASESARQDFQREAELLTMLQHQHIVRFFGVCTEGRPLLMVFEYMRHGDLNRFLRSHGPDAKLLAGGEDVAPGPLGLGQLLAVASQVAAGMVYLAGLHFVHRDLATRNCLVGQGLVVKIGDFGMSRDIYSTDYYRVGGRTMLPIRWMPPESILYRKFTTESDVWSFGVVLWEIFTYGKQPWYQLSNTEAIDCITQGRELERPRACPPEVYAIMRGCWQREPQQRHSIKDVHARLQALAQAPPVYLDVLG

[11] = biological target: RAC-alpha serine/threonine-protein kinase (Mus musculus) (UniProt P31750); test: Induction of Akt phosphorylation in mouse T17 cells
[12] = biological target: BDNF/NT-3 growth factors receptor (Homo sapiens) (UniProt Q16620); test: Binding affinity to TrkB
Sequence of BDNF/NT-3 growth factors receptor (Homo sapiens) (Q16620 32-822 limits assumed): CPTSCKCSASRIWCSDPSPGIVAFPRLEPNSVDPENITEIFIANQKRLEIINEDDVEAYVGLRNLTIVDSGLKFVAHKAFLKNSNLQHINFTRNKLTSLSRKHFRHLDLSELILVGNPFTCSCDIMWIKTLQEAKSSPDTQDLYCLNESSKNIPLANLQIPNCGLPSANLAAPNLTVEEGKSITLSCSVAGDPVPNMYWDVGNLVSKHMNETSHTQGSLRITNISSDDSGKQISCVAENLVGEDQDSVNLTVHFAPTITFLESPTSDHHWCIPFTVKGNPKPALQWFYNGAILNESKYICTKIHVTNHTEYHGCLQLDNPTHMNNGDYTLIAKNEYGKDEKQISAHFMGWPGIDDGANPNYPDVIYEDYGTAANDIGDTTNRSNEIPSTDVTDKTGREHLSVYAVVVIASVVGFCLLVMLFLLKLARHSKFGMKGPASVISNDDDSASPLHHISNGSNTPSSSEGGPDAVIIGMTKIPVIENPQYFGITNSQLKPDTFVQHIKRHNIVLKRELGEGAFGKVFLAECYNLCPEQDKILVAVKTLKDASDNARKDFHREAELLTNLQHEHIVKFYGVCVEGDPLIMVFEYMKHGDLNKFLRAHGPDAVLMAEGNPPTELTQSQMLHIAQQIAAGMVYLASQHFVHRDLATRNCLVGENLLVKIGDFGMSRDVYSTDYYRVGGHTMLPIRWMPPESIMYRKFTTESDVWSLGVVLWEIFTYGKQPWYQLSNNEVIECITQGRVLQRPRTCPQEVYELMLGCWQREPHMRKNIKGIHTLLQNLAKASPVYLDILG

Rattus norvegicus [13] = species: Rattus norvegicus; test: Reversal of TrkA Y751 phosphorylation in rat hippocampal neurons at 0.5 uM after 30 mins in presence of K252a; format: tissue-based; conditions: Hippocampus
[14] = biological target: High affinity nerve growth factor receptor (Homo sapiens) (UniProt P04629); test: Binding affinity to TrkA
Method in brief: (§4)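 GFP-tagged TrkA (wild-type or kinase-dead) expressed in transfected HEK293 cells; lysates bound to gambogic amide immobilised on Affi-Gel 102 through an amide bond. For Kd, TrkA-loaded beads were competed with increasing free compound. After extensive washing, bead-bound protein was immunoblotted with anti-GFP and quantitated densitometrically.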

[15] = biological target: High affinity nerve growth factor receptor (Rattus norvegicus) (UniProt P35739); test: Induction of Akt phosphorylation in rat primary hippocampal neurons at 0.5 uM; conditions: Hippocampus, TDE = time-dependent effect
Method in brief: (§5)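 Hippocampal neurons were given 0.5 μM compound for 5–180 min (time course), or a dose range for 30 min, with 50 ng/ml NGF for comparison. Akt phosphorylation was detected by immunoblotting with phospho-Akt (473/308) antibodies.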

[16] = biological target: Mitogen-activated protein kinase 1 (Homo sapiens) (UniProt P28482); test: Induction of ERK2 phosphorylation
Sequence of Mitogen-activated protein kinase 1 (Homo sapiens) (P28482 whole entry): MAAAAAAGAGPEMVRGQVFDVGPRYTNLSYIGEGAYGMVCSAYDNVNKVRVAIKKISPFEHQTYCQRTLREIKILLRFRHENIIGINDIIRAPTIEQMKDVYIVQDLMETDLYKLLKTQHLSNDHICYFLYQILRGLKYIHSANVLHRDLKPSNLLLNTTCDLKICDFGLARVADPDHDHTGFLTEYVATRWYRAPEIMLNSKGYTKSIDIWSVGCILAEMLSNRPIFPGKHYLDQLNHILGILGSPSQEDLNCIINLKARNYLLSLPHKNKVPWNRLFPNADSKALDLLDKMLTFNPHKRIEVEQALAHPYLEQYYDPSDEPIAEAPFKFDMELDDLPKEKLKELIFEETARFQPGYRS

[17] = biological target: Mitogen-activated protein kinase 3 (Homo sapiens) (UniProt P27361); test: Induction of ERK1 phosphorylation
Rattus norvegicus [18] = species: Rattus norvegicus; test: Induction of TrkA Y751 tyrosine phosphorylation in rat hippocampal neurons at 0.5 uM after 30 mins by immunoblotting staining; format: tissue-based; conditions: Hippocampus
[19] = biological target: NT-3 growth factor receptor (Homo sapiens) (UniProt Q16288); test: Binding affinity to TrkC
Sequence of NT-3 growth factor receptor (Homo sapiens) (Q16288 32-839 limits assumed): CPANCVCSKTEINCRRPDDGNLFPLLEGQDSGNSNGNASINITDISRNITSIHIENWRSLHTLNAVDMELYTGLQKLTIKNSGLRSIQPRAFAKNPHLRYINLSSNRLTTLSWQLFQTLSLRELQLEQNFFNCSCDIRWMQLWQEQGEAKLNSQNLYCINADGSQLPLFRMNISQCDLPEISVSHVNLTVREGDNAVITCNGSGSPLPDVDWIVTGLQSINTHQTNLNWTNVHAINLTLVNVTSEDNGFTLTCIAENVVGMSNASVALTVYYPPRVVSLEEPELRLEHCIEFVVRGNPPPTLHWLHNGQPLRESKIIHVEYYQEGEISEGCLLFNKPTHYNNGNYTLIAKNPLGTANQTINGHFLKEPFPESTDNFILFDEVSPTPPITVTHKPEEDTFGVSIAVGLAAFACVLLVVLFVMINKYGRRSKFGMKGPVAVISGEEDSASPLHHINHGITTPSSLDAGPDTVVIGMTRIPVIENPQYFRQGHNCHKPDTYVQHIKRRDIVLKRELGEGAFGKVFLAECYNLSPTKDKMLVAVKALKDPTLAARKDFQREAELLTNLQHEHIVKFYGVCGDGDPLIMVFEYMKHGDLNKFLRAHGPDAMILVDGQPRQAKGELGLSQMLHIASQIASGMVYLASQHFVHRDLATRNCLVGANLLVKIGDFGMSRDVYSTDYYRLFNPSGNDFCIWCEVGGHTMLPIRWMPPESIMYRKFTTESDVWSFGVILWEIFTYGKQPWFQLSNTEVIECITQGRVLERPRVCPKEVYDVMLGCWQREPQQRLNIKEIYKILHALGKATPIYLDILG

Mus musculus [20] = test: Neuroprotective effect on C57BL/6 mouse hippocampal CA1 region assessed as decrease in kainic acid-induced neuronal cell death at 2 mg/kg, sc after 5 days; format: functional; set-up: scale not given: the % may be the effect or the level left; conditions: route subcutaneous
Method in brief: (§6)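 C57BL/6 mice were given 2 mg/kg s.c., followed by 25 mg/kg kainic acid. After 5 days, mice were perfused and 5 μm brain sections cut. Hippocampal apoptosis was quantified by TUNEL with DAPI counterstain.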

PC-12 [21] = test: Induction of neurite outgrowth in rat PC12 cells; format: functional, cell-based; method in brief: as §1
[22] = biological target: Receptor tyrosine-protein kinase erbB-3 (Homo sapiens) (UniProt P21860); test: Binding affinity to ErbB3
Sequence of Receptor tyrosine-protein kinase erbB-3 (Homo sapiens) (P21860 whole entry): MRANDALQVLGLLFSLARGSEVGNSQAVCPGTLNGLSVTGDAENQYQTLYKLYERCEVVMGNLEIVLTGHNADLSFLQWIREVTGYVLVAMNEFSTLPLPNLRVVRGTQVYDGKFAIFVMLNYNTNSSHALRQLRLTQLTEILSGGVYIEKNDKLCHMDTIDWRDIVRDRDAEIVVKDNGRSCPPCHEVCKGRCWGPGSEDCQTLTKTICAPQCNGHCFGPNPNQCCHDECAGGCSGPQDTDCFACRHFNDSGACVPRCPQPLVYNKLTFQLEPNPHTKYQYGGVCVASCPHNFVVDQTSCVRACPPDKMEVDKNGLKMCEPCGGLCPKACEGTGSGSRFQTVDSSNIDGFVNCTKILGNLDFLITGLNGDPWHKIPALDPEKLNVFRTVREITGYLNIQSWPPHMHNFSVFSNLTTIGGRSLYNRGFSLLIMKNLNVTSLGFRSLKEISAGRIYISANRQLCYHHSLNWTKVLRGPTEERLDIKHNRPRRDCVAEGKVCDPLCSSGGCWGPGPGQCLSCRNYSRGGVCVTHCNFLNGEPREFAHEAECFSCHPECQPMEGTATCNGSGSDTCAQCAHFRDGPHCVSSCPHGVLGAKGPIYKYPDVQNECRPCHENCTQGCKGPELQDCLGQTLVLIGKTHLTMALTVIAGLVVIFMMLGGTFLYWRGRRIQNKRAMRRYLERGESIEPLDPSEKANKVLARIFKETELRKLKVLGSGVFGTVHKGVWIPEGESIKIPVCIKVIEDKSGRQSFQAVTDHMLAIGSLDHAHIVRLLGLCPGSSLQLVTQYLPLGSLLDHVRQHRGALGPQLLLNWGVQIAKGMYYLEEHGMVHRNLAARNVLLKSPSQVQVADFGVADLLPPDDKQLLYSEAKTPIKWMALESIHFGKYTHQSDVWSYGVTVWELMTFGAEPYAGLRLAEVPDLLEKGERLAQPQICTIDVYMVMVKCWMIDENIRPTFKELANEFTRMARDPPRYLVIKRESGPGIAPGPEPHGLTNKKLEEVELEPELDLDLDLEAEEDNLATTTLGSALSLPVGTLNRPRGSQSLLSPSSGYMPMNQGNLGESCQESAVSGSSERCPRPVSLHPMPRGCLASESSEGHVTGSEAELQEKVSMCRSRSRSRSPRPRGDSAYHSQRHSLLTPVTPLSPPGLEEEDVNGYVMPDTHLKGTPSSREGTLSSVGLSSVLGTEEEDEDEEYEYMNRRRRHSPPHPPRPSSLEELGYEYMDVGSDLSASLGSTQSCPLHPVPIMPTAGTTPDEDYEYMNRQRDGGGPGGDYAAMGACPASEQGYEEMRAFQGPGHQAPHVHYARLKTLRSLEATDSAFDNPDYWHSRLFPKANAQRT

[23] = biological target: High affinity nerve growth factor receptor (Rattus norvegicus) (UniProt P35739); test: Induction of TrkA tyrosine phosphorylation in rat hippocampal neurons at 0.5 uM after 30 mins by immunoblotting staining; format: tissue-based; conditions: Hippocampus; method in brief: as §2
[24] = biological target: High affinity nerve growth factor receptor (Rattus norvegicus) (UniProt P35739); test: Induction of Akt phosphorylation in rat primary hippocampal neurons after 30 mins; format: tissue-based; conditions: Hippocampus; method in brief: as §5
[25] = biological target: High affinity nerve growth factor receptor (Homo sapiens) (UniProt P04629); test: Binding affinity to TrkA kinase; method in brief: as §4
[26] = biological target: High affinity nerve growth factor receptor (Homo sapiens) (UniProt P04629); test: Induction of TrkA tyrosine phosphorylation in transfected HEK293 cells; format: cell-based
Mus musculus [27] = test: Neuroprotective effect on C57BL/6 mouse hippocampal CA3 region assessed as decrease in kainic acid-induced neuronal cell death at 2 mg/kg, sc after 5 days; format: functional; set-up: scale not given: the % may be the effect or the level left; conditions: route subcutaneous; method in brief: as §6
Hippocampal neurone [28] = test: Neuroprotective effect in oxygen-glucose deprivation triggered cell death in rat hippocampal neurons after 30 mins; format: functional, tissue-based; conditions: Hippocampus
Method in brief: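 Primary hippocampal neurons were pretreated with compounds or NGF 30 min before oxygen–glucose deprivation; apoptosis was assayed 3 h later, including a dose titration. Three independent experiments, mean ± SD.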

Rattus norvegicus [29] = species: Rattus norvegicus; test: Reversal of TrkA Y490 phosphorylation in rat hippocampal neurons at 0.5 uM after 30 mins in presence of K252a; format: tissue-based; conditions: Hippocampus
[30] = biological target: NT-3 growth factor receptor (Homo sapiens) (UniProt Q16288); test: Induction of TrkC tyrosine phosphorylation in transfected HEK293 cells; format: cell-based
[31] = biological target: BDNF/NT-3 growth factors receptor (Homo sapiens) (UniProt Q16620); test: Induction of TrkB tyrosine phosphorylation in transfected HEK293 cells; format: cell-based
[32] = biological target: Mitogen-activated protein kinase 3 (Mus musculus) (UniProt Q63844); test: Induction of ERK1 phosphorylation in mouse T17 cells
[33] = biological target: Mitogen-activated protein kinase 1 (Mus musculus) (UniProt P63085); test: Induction of ERK2 phosphorylation in mouse T17 cells
[34] = biological target: Tumor necrosis factor receptor superfamily member 16 (Homo sapiens) (UniProt P08138); test: Binding affinity to p75NTR

Compound: CC(C)=CCC[C@]1(C)C=Cc2c(O)c3c(c(CC=C(C)C)c2O1)O[C@]12C(=C[C@@H]4CC1C(C)(C)O[C@@]2(C/C=C(/C)C(=O)O)C4O)C3=O (some centres not stated)
- Activity (SN56): Active
- Activity (PC-12 [1]): Active
- EC50 [2]: 200 nM
- Activity (TrkB-stable [3]): Active
- Activity (TrkB-stable [4]): Active
- Activity [5]: inactive

Compound: CC(C)=CCC[C@]1(C)C=Cc2c(O)c3c(c(CC=C(C)C)c2O1)O[C@]12C(=C[C@@H]4CC1C(C)(C)O[C@@]2(C/C=C(/C)C(N)=O)C4=O)C3=O [GAMBOGIC AMIDE]
- Activity [6]: Active
- Activity (HEK293): inactive
- Activity (SN56): Active
- Activity (PC-12 [1]): Active
- Activity (PC-12 [7]): Active
- Activity [8]: inactive
- EC50 [2]: 5 nM
- Activity (Hippocampal neurone [9]): Active
- Activity [10]: Active
- Activity [11]: Active
- Activity [12]: inactive
- Activity (Rattus norvegicus [13]): Active
- Activity [14]: Active
- Activity [15]: tde
- Activity [16]: Active
- Activity [17]: Active
- Activity (Rattus norvegicus [18]): Active
- Activity [19]: inactive
- Activity (TrkB-stable [3]): Active
- Activity (Mus musculus [20]): 6.3%
- Activity (PC-12 [21]): Dose-dependent effect
- Activity [22]: inactive
- Activity [23]: Active
- Activity [24]: Dose-dependent effect
- Activity [25]: Active
- Activity [26]: Active
- Activity (Mus musculus [27]): 1.8%
- Activity (Hippocampal neurone [28]): Dose-dependent effect
- Activity (Rattus norvegicus [29]): Active
- Activity [30]: Active
- Activity [31]: Active
- Activity [32]: Active
- Activity (TrkB-stable [4]): Active
- Activity [33]: Active
- Activity [34]: inactive
- Activity [5]: Active

Compound: COC(=O)/C(C)=C\C[C@@]12OC(C)(C)C3C[C@@H](C=C4C(=O)c5c(OC)c6c(c(CC=C(C)C)c5O[C@]431)O[C@](C)(CCC=C(C)C)C=C6)C2=O
- Activity (SN56): Active
- Activity (PC-12 [1]): inactive
- EC50 [2]: 120 nM
- Activity (TrkB-stable [3]): Active
- Activity (TrkB-stable [4]): Active
- Activity [5]: inactive

Compound: CC(=O)Oc1c2c(c(CC=C(C)C)c3c1C(=O)C1=C[C@@H]4CC5C(C)(C)O[C@@](C/C=C(\C)C(=O)O)(C4=O)[C@@]15O3)O[C@](C)(CCC=C(C)C)C=C2
- Activity (SN56): Active
- Activity (TrkB-stable [3]): Active
- Activity (TrkB-stable [4]): Active
- Activity [5]: inactive

From ChEMBL document CHEMBL1147069, “Gambogic amide, a selective agonist for TrkA receptor that possesses robust neurotrophic activity, prevents neuronal cell death” (Proc Natl Acad Sci U S A, 2007)
